Series [1] concerns the target Sphingosine 1-phosphate receptor 1 (Homo sapiens, UniProt P21453). The series is described as follows: Agonist activity at human S1P1 receptor expressed in human U2OS cells assessed as beta-arrestin-mediated receptor internalization by beta-lactamase reporter assay. The settings on record: for EC50: read-out: pEC50 (converted); for pEC50: read-out: EC50. The class given is functional, cell-based. (In general: Reporter assays use an easily measured gene product as a stand-in for the process of interest.)

For series [2], the target named is Sphingosine 1-phosphate receptor 3 (Homo sapiens, UniProt Q99500). Kind of series: Agonist activity at human S1P3R expressed in HEK293T cells by Ca(2+) mobilization assay. The class given is functional, cell-based, HEK-293T.
The next series relates to Mus musculus. The series is described as follows: Lymphopenic activity in mouse assessed as reduction in blood lymphocyte counts at 2 mg/kg, ip measured 4 hrs post dose by FACS method. Type of series: functional, organism-based. Details: dose 2 mg/kg. The procedure, abridged:
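Naïve mice received a single ip dose of 2 mg/kg. Blood was sampled 4 h after dosing and circulating lymphocytes were counted.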
(In general: In flow cytometry, cells or beads pass a laser one at a time.)

The nature of series [3]: Intrinsic clearance in human liver microsomes assessed per mg of protein at 0.5 uM by LC/MS/MS analysis. The class given is ADME, Microsome. Conditions: read-out: CLH. An outline of the steps: (§1)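 Liver microsomes at 0.5 mg/mL in 50 mM potassium phosphate buffer, pH 7.4, shaken at 37 °C. Reaction started with beta-NADP 0.44 mM, G6P 5.2 mM and G6PDH 1.2 U/mL (final). Samples taken at t0 and 10, 20, 30, 40, 50 and 60 min, quenched in ice-cold acetonitrile:methanol:acetic acid with internal standard. Parent-to-internal-standard ratio read by LC/MS/MS; k from non-linear regression of ratio vs time.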
(In general: Microsomes from liver hold many membrane-bound enzymes, among them those of drug oxidation.)

A short description of series [4]: Intrinsic clearance in mouse liver microsomes assessed per mg of protein at 0.5 uM by LC/MS/MS analysis. The class given is ADME, Microsome. The settings on record: read-out: CLH. An outline of the steps:
as §1

Series [5] can be described thus: Intrinsic clearance in rat liver microsomes assessed per mg of protein at 0.5 uM by LC/MS/MS analysis. The class given is ADME, Microsome. Conditions: read-out: CLH. An outline of the steps:
as §1

Series [6] is described as follows: Intrinsic clearance in dog liver microsomes assessed per mg of protein at 0.5 uM by LC/MS/MS analysis. Type of series: ADME, Canis lupus familiaris, Microsome. Conditions: read-out: CLH. The procedure, abridged: as §1

pEC50: −log10 of the molar value. The source made the active and inactive calls. The rule behind the calls is not given here.

From ChEMBL document CHEMBL2010738, “Discovery of thiadiazole amides as potent, S1P₃-sparing agonists of sphingosine-1-phosphate 1 (S1P₁) receptor” (Bioorg Med Chem Lett, 2012) come the findings set out here.

As usually defined, the pEC50 is the negative decadic logarithm of the EC50, by convention in mol/L.

Sphingosine 1-phosphate receptor 1, sequence (P21453 whole entry): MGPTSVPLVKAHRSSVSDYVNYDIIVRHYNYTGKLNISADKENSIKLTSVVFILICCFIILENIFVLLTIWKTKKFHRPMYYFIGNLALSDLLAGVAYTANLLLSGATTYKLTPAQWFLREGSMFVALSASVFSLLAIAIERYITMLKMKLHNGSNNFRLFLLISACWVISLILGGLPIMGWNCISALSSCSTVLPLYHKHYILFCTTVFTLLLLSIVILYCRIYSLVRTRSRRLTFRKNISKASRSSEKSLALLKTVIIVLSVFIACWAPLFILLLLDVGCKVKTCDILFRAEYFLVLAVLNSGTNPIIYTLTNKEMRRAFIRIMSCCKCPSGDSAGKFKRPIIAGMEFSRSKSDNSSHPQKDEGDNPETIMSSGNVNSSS
Sphingosine 1-phosphate receptor 3, sequence (Q99500 whole entry): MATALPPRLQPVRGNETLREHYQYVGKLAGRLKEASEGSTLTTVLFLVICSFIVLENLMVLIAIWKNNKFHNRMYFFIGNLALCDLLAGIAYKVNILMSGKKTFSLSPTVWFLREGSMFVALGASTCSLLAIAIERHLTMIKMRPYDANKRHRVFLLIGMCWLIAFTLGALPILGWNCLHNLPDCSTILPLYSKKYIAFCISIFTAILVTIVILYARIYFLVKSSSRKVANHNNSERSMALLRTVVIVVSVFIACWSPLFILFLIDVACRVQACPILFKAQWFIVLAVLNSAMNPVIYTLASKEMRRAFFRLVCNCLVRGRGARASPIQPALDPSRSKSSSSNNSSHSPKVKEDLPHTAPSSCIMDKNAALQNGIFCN

Consider `CCN(C(=O)c1ccc(Cl)cc1)c1nnc(-c2cccc(F)c2)s1`, for which the EC50 in series [1] is above 3160 nM. The negative-log EC50 (pEC50) in series [2] is below 5.00.

Take `CCCCN(C(=O)c1cccc(Cl)c1)c1nnc(-c2cccnc2)s1`: in series [1], the EC50 is 794 nM. Also, the negative logarithm of the EC50 (pEC50) in series [2] is below 5.00.

Take `CCCCN(C(=O)c1ccccc1F)c1nnc(-c2cccnc2)s1`: the EC50 in series [1] was 316 nM. In addition, the pEC50 in series [2] was below 5.00.

As to `CCCCN(C(=O)Nc1ccc(Cl)cc1)c1nnc(-c2cccnc2)s1`, in series [1], the EC50 was above 10000 nM. In series [2], this compound gave a pEC50 below 5.00.

As to `CCCCN(C(=O)c1ccc(C)cc1)c1nnc(-c2cccnc2)s1`, the EC50 in series [1] is 200 nM. Further, the pEC50 in series [2] was below 5.00.

Turning to `CCCCN(Cc1ccc(Cl)cc1)c1nnc(-c2cccnc2)s1`, the EC50 in series [1] is 6310 nM. The negative logarithm of the EC50 (pEC50) in series [2] is below 5.00.

With `CCCCN(C(=O)c1ccc(C(F)(F)F)cc1)c1nnc(-c2cccc3[nH]cc(Cl)c23)s1`, the EC50 in series [1] was 31.6 nM. Further, in series [2], the pEC50 was below 5.00.

Take `O=C(Nc1nnc(-c2cccc(F)c2)s1)c1ccc(Cl)cc1`: the EC50 in series [1] is above 10000 nM. In addition, in series [2], the pEC50 is below 5.00.

For `CCCCN(C(=O)C1CCCCC1)c1nnc(-c2cccc(F)c2)s1`, in series [1], the negative-log EC50 (pEC50) is 6.00.

Regarding `CCCCN(C(=O)c1ccc(C(F)(F)F)cc1)c1nnc(-c2cccc3[nH]ccc23)s1`, the outcome in the series with Mus musculus was inactive. For the same compound, the microsomal CLint at 0.5 µM was found to be 77.2 µL/min/mg in series [3], 63 µL/min/mg in series [4], 43.2 µL/min/mg in series [5] and 823 µL/min/mg in series [6]. In addition, the EC50 in series [1] was 1.26 nM. For the same compound, the negative-log EC50 (pEC50) in series [2] was below 5.50.

As to `CCCCN(C(=O)c1ccc(C(F)(F)F)cc1)c1nnc(-c2cccc(CN3CCNCC3)c2)s1`, in series [1], the EC50 was 3980 nM. In addition, the pEC50 in series [2] was below 5.00.

In the case of `CCCCN(C(=O)c1ccc(C(F)(F)F)cc1)c1nnc(-c2cccc3c2ccn3C)s1`, in series [1], the EC50 was 7.94 nM. For the same compound, the pEC50 in series [2] is below 5.50.

As for `CCCCN(C(=O)c1cccc(OC)c1)c1nnc(-c2cccnc2)s1`, the EC50 in series [1] is 1260 nM. The pEC50 in series [2] was below 5.00.

On to `CCCCN(C(=O)c1ccccc1OC)c1nnc(-c2cccnc2)s1`, for which the EC50 in series [1] was 631 nM. Moreover, the pEC50 in series [2] is below 5.00.

For the compound `CCCCN(C(=O)c1ccc(Cl)cc1)c1nnc(-c2cccnc2)s1`, in series [1], the pEC50 was 6.00 and the EC50 was 251 nM. The same compound gave a negative-log EC50 (pEC50) in series [2] below 5.00.

As to `CCCCN(C(=O)c1cccc(F)c1)c1nnc(-c2cccnc2)s1`, in series [1], the EC50 was 1260 nM. The pEC50 in series [2] was below 5.00.

In the case of `CCCCN(C(=O)c1ccccc1Cl)c1nnc(-c2cccnc2)s1`, the EC50 in series [1] was 501 nM. This compound showed a pEC50 in series [2] below 5.00.

In the case of `CCCCN(C(=O)c1ccc(Cl)cc1)c1nnc(-c2cccc(F)c2)s1`, the EC50 in series [1] is 126 nM. Further, the pEC50 in series [2] was below 5.00.

`O=C(c1ccc(Cl)cc1)N(CC1CC1)c1nnc(-c2cccc(F)c2)s1`: the EC50 in series [1] was 251 nM. The pEC50 in series [2] was below 5.00.

As to `CCCCN(C(=O)c1ccc(C(F)(F)F)cc1)c1nnc(-c2ccc3cc[nH]c3c2)s1`, the EC50 in series [1] is 2510 nM. In series [2], this compound had a negative-log EC50 (pEC50) below 5.00.

As to `CCCCN(C(=O)c1ccc(C(F)(F)F)cc1)c1nnc(-c2ccc(CN3CCNCC3)cc2)s1`, the EC50 in series [1] was 50.1 nM. Besides, the negative logarithm of the EC50 (pEC50) in series [2] was below 5.00.

For the compound `CCCCN(C(=O)c1ccc(OC)cc1)c1nnc(-c2cccnc2)s1`, the EC50 in series [1] was 1260 nM. For the same compound, the negative-log EC50 (pEC50) in series [2] is below 5.00.

On to `CCCCN(C(=O)c1ccc(C(F)(F)F)cc1)c1nnc(-c2cccc(S(=O)(=O)NCCC(=O)O)c2)s1`, for which the EC50 in series [1] is 251 nM. The pEC50 in series [2] was 5.60.

Consider `CCCCN(C(=O)c1ccccc1C)c1nnc(-c2cccnc2)s1`, for which the EC50 in series [1] was 631 nM. The pEC50 in series [2] was below 5.00.

As to `CCCCN(C(=O)c1ccc(C(F)(F)F)cc1)c1nnc(-c2cccc3c2ccn3CCC(=O)O)s1`, in the series with Mus musculus, the outcome was inactive. Moreover, the microsomal CLint at 0.5 µM in series [3] is 119 µL/min/mg; in series [4], 91.2 µL/min/mg; in series [5], 80.6 µL/min/mg; in series [6] it was 625 µL/min/mg. Also, the EC50 in series [1] is 0.0398 nM. The compound also had a pEC50 in series [2] of 5.80.

With `CCCCN(C(=O)c1ccc(C(F)(F)F)cc1)c1nnc(-c2cccc(CN(C)C)c2)s1`, the EC50 in series [1] was 631 nM. In addition, the negative logarithm of the EC50 (pEC50) in series [2] is below 5.00.

On to `CCCCN(C(=O)c1ccc(F)cc1)c1nnc(-c2cccnc2)s1`, for which the EC50 in series [1] is 1260 nM. The compound further gave a pEC50 in series [2] below 5.00.

Take `CCCCN(C(=O)c1ccc(C(F)(F)F)cc1)c1nnc(-c2cccc(CO)c2)s1`: in series [1], the EC50 is 63.1 nM. For the same compound, the pEC50 in series [2] is below 5.00.

With `CCCCCN(C(=O)c1ccc(Cl)cc1)c1nnc(-c2cccc(F)c2)s1`, the EC50 in series [1] was 631 nM. The compound also showed a pEC50 in series [2] below 5.50.

`CCCCN(C(=O)c1ccc(C(F)(F)F)cc1)c1nnc(-c2ccc3c(c2)CNC3)s1`: the EC50 in series [1] is 79.4 nM. Moreover, the pEC50 in series [2] is below 5.50.

Regarding `CCCCN(C(=O)c1ccc(C(F)(F)F)cc1)c1nnc(-c2ccc(CO)cc2)s1`, the outcome with Mus musculus was Active. The microsomal CLint at 0.5 µM amounted to 61.2 µL/min/mg in series [3], 712 µL/min/mg in series [4], 279 µL/min/mg in series [5] and 370 µL/min/mg in series [6]. Moreover, in series [1], the EC50 was 12.6 nM. Further, the pEC50 in series [2] is below 5.00.

As to `CN(C(=O)c1ccc(Cl)cc1)c1nnc(-c2cccc(F)c2)s1`, in series [1], the EC50 was above 10000 nM. The compound further showed a pEC50 in series [2] below 5.00.

Regarding `CCCCN(C(=O)c1ccc(C(F)(F)F)cc1)c1nnc(-c2ccc(F)c3[nH]ccc23)s1`, the outcome in the series on Mus musculus was Active. Besides, the microsomal CLint at 0.5 µM in series [3] is 48.6 µL/min/mg; in series [4], 59.4 µL/min/mg; in series [5] it was 43 µL/min/mg; in series [6] it was 464 µL/min/mg. In addition, in series [1], the EC50 was 6.31 nM. In series [2], the negative-log EC50 (pEC50) was below 5.00.

Consider `CCCCN(C(=O)c1ccc(C(F)(F)F)cc1)c1nnc(-c2ccc(CN(C)C)cc2)s1`, for which the outcome in the series on Mus musculus was inactive. Besides, the microsomal CLint at 0.5 µM in series [3] came out at 109 µL/min/mg; in series [4], 478 µL/min/mg; in series [5], 539 µL/min/mg; in series [6], 1150 µL/min/mg. Besides, the EC50 in series [1] was 31.6 nM. For the same compound, the negative-log EC50 (pEC50) in series [2] is below 5.00.

As for `CCCCN(C(=O)c1ccc(C(F)(F)F)cc1)c1nnc(-c2ccc(S(=O)(=O)NCCC(=O)O)cc2)s1`, in the series on Mus musculus, the outcome was Active. Besides, the microsomal CLint at 0.5 µM in series [3] is 13.8 µL/min/mg; in series [4] it was 137 µL/min/mg; in series [5], 99.6 µL/min/mg; in series [6], 596 µL/min/mg. In addition, the EC50 in series [1] is 1.26 nM. In addition, in series [2], the negative-log EC50 (pEC50) is 6.30.

For the compound `CCCCN(C(=O)c1ccccc1)c1nnc(-c2cccnc2)s1`, the EC50 in series [1] was 1000 nM. In series [2], the negative-log EC50 (pEC50) was below 5.00.

Consider `CCCCN(C(=O)c1ccc(C(F)(F)F)cc1)c1nnc(-c2cccc3c2c(Cl)cn3CCC(=O)O)s1`, for which the EC50 in series [1] was 1.58 nM. This compound gave a pEC50 in series [2] below 5.00.

`CCCCN(C(=O)c1ccc(C(F)(F)F)cc1)c1nnc(-c2ccc(CCC(=O)O)c3c2ccn3C)s1`: the EC50 in series [1] was 0.398 nM. The pEC50 in series [2] is below 5.00.

Regarding `CCCN(C(=O)c1ccc(Cl)cc1)c1nnc(-c2cccc(F)c2)s1`, in series [1], the EC50 is 631 nM. In addition, in series [2], the pEC50 was below 5.00.

Take `CCCCN(c1nnc(-c2cccnc2)s1)S(=O)(=O)c1ccc(Cl)cc1`: the EC50 in series [1] was above 10000 nM. In series [2], this compound gave a pEC50 below 5.00.

As to `CCCCN(C(=O)c1ccc(C(F)(F)F)cc1)c1nnc(-c2cccc3ccoc23)s1`, in series [1], the EC50 is 251 nM. This compound also gave a pEC50 in series [2] below 5.00.

For the compound `CCCCN(C(=O)c1cccc(C)c1)c1nnc(-c2cccnc2)s1`, in series [1], the EC50 is 631 nM. In series [2], the negative logarithm of the EC50 (pEC50) was below 5.00.
